Reference: ChEMBL document CHEMBL5058577, “EUbOPEN Chemogenomics Library 2 (Multiplex)” (2022)

Test system: HEK-293T
Experiment: Multiplex assay against HEK293T
Assay type: toxicity, cell-based
Conditions: human
In short: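 Imaging took place on a CQ1 microscope at 37°C and 5% CO2 once compound had been added to live cells stained at seeding with Hoechst33342, BioTracker Green Microtubule Cytoskeleton Dye, MitoTracker Red and Annexin V Alexa Fluor 680. CellPathfinder machine-learning gating classed cells as Hoechst high-intensity objects or normal cells, classed normal cells as having healthy, pyknosed or fragmented nuclei, and classed pyknosed cells as mitotic or apoptotic. Tubulin, mitochondrial-mass and membrane-permeability phenotypes are per cents of the healthy-nucleus cells.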

[1] = 12 h, 1 µM, compound concentration 1 uM, replicate 1
[2] = 12 h, 1 µM, compound concentration 1 uM, replicate 2
[3] = 12 h, 10 µM, compound concentration 10 uM, replicate 1
[4] = 12 h, 10 µM, compound concentration 10 uM, replicate 2
[5] = 24 h, 1 µM, compound concentration 1 uM, replicate 1
[6] = 24 h, 1 µM, compound concentration 1 uM, replicate 2
[7] = 24 h, 10 µM, compound concentration 10 uM, replicate 1
[8] = 24 h, 10 µM, compound concentration 10 uM, replicate 2
[9] = 48 h, 1 µM, compound concentration 1 uM, replicate 1
[10] = 48 h, 1 µM, compound concentration 1 uM, replicate 2
[11] = 48 h, 10 µM, compound concentration 10 uM, replicate 1
[12] = 48 h, 10 µM, compound concentration 10 uM, replicate 2

For `Cl.Cl.OCCOCCN1CCN(C(c2ccccc2)c2ccc(Cl)cc2)CC1` (stereo not drawn) [HYDROXYZINE HYDROCHLORIDE], the “Population Apoptotic (%)” value [1] was 34%, the “Population Fragmented Nuclei (%)” value [1] was 7% and the “Population Healthy Nuclei (%)” value [1] was 79%. For the same compound, the “Population Hoechst High Intensity Objects (%)” value [1] was 6%, the “Population Membrane Permeable-Phenotype (%)” value [1] was 0% and the “Population Mitochondria Different-Phenotype (%)” value [1] was 48%. The “Population Mitotic Cells (%)” value [1] was 66%, the “Population Normal (%)” value [1] was 93% and the “Population Pyknosed Nuclei (%)” value [1] was 13%. For the same compound, the “Population Tubulin-Different-Phenotype (%)” value [1] was 24%, the “Total Cell Count” value [1] was 394 and the “Population Apoptotic (%)” value [2] was 70%. The “Population Fragmented Nuclei (%)” value [2] was 5%, the “Population Healthy Nuclei (%)” value [2] was 84% and the “Population Hoechst High Intensity Objects (%)” value [2] was 9%. The “Population Mitochondria Different-Phenotype (%)” value [2] was 58%, the “Population Mitotic Cells (%)” value [2] was 29% and the “Population Normal (%)” value [2] was 90%. For the same compound, the “Population Pyknosed Nuclei (%)” value [2] was 9%, the “Population Tubulin-Different-Phenotype (%)” value [2] was 28% and the “Total Cell Count” value [2] was 362. The “Population Apoptotic (%)” value [3] was 49%, the “Population Fragmented Nuclei (%)” value [3] was 8% and the “Population Healthy Nuclei (%)” value [3] was 71%. The “Population Hoechst High Intensity Objects (%)” value [3] was 11%, the “Population Membrane Permeable-Phenotype (%)” value [3] was 0% and the “Population Mitochondria Different-Phenotype (%)” value [3] was 71%. The “Population Mitotic Cells (%)” value [3] was 50%, the “Population Normal (%)” value [3] was 88% and the “Population Pyknosed Nuclei (%)” value [3] was 19%. For the same compound, the “Population Tubulin-Different-Phenotype (%)” value [3] was 65%, the “Total Cell Count” value [3] was 354 and the “Population Apoptotic (%)” value [4] was 68%. For the same compound, the “Population Fragmented Nuclei (%)” value [4] was 6%, the “Population Healthy Nuclei (%)” value [4] was 73% and the “Population Hoechst High Intensity Objects (%)” value [4] was 19%. For the same compound, the “Population Membrane Permeable-Phenotype (%)” value [4] was 1%, the “Population Mitochondria Different-Phenotype (%)” value [4] was 83% and the “Population Mitotic Cells (%)” value [4] was 31%. The “Population Normal (%)” value [4] was 80%, the “Population Pyknosed Nuclei (%)” value [4] was 20% and the “Population Tubulin-Different-Phenotype (%)” value [4] was 59%. For the same compound, the “Total Cell Count” value [4] was 327, the “Population Apoptotic (%)” value [5] was 22% and the “Population Fragmented Nuclei (%)” value [5] was 10%. The “Population Healthy Nuclei (%)” value [5] was 78%, the “Population Hoechst High Intensity Objects (%)” value [5] was 2% and the “Population Membrane Permeable-Phenotype (%)” value [5] was 0%. The “Population Mitochondria Different-Phenotype (%)” value [5] was 34%, the “Population Mitotic Cells (%)” value [5] was 77% and the “Population Normal (%)” value [5] was 97%. The “Population Pyknosed Nuclei (%)” value [5] was 11%, the “Population Tubulin-Different-Phenotype (%)” value [5] was 22% and the “Total Cell Count” value [5] was 566. The “Population Apoptotic (%)” value [6] was 43%, the “Population Fragmented Nuclei (%)” value [6] was 11% and the “Population Hoechst High Intensity Objects (%)” value [6] was 13%. For the same compound, the “Population Mitochondria Different-Phenotype (%)” value [6] was 41%, the “Population Mitotic Cells (%)” value [6] was 56% and the “Population Normal (%)” value [6] was 86%. For the same compound, the “Population Pyknosed Nuclei (%)” value [6] was 9%, the “Population Tubulin-Different-Phenotype (%)” value [6] was 17% and the “Total Cell Count” value [6] was 481. For the same compound, the “Population Apoptotic (%)” value [7] was 29%, the “Population Fragmented Nuclei (%)” value [7] was 10% and the “Population Healthy Nuclei (%)” value [7] was 74%. For the same compound, the “Population Hoechst High Intensity Objects (%)” value [7] was 8%, the “Population Membrane Permeable-Phenotype (%)” value [7] was 0% and the “Population Mitochondria Different-Phenotype (%)” value [7] was 55%. The “Population Mitotic Cells (%)” value [7] was 70%, the “Population Normal (%)” value [7] was 91% and the “Population Pyknosed Nuclei (%)” value [7] was 15%. For the same compound, the “Population Tubulin-Different-Phenotype (%)” value [7] was 49%, the “Total Cell Count” value [7] was 472 and the “Population Apoptotic (%)” value [8] was 59%. For the same compound, the “Population Fragmented Nuclei (%)” value [8] was 8%, the “Population Healthy Nuclei (%)” value [8] was 71% and the “Population Hoechst High Intensity Objects (%)” value [8] was 22%. The “Population Mitochondria Different-Phenotype (%)” value [8] was 72%, the “Population Mitotic Cells (%)” value [8] was 40% and the “Population Normal (%)” value [8] was 77%. The “Population Pyknosed Nuclei (%)” value [8] was 19%, the “Population Tubulin-Different-Phenotype (%)” value [8] was 43% and the “Total Cell Count” value [8] was 383. For the same compound, the “Population Apoptotic (%)” value [9] was 23%, the “Population Fragmented Nuclei (%)” value [9] was 14% and the “Population Healthy Nuclei (%)” value [9] was 79%. The “Population Hoechst High Intensity Objects (%)” value [9] was 1%, the “Population Membrane Permeable-Phenotype (%)” value [9] was 1% and the “Population Mitochondria Different-Phenotype (%)” value [9] was 19%. The “Population Mitotic Cells (%)” value [9] was 76%, the “Population Normal (%)” value [9] was 98% and the “Population Pyknosed Nuclei (%)” value [9] was 5%. The “Population Tubulin-Different-Phenotype (%)” value [9] was 14%, the “Total Cell Count” value [9] was 932 and the “Population Apoptotic (%)” value [10] was 46%. The “Population Hoechst High Intensity Objects (%)” value [10] was 3%, the “Population Membrane Permeable-Phenotype (%)” value [10] was 0% and the “Population Mitotic Cells (%)” value [10] was 53%. The “Population Normal (%)” value [10] was 96%, the “Population Pyknosed Nuclei (%)” value [10] was 6% and the “Population Tubulin-Different-Phenotype (%)” value [10] was 12%. For the same compound, the “Total Cell Count” value [10] was 676, the “Population Apoptotic (%)” value [11] was 38% and the “Population Fragmented Nuclei (%)” value [11] was 14%. For the same compound, the “Population Healthy Nuclei (%)” value [11] was 76%, the “Population Hoechst High Intensity Objects (%)” value [11] was 6% and the “Population Membrane Permeable-Phenotype (%)” value [11] was 0%. For the same compound, the “Population Mitochondria Different-Phenotype (%)” value [11] was 45%, the “Population Mitotic Cells (%)” value [11] was 61% and the “Population Normal (%)” value [11] was 93%. The “Population Pyknosed Nuclei (%)” value [11] was 9%, the “Population Tubulin-Different-Phenotype (%)” value [11] was 35% and the “Total Cell Count” value [11] was 627. The “Population Apoptotic (%)” value [12] was 60%, the “Population Fragmented Nuclei (%)” value [12] was 15% and the “Population Healthy Nuclei (%)” value [12] was 72%. The “Population Hoechst High Intensity Objects (%)” value [12] was 16%, the “Population Mitochondria Different-Phenotype (%)” value [12] was 53% and the “Population Mitotic Cells (%)” value [12] was 40%. For the same compound, the “Population Normal (%)” value [12] was 83%, the “Population Pyknosed Nuclei (%)” value [12] was 12% and the “Total Cell Count” value [12] was 539.
